The record followed here is ChEMBL document CHEMBL4219111, “Multifunctional 5,6-dimethoxybenzo[d]isothiazol-3(2H)-one-N-alkylbenzylamine derivatives with acetylcholinesterase, monoamine oxidases and β-amyloid aggregation inhibitory activities as potential agents against Alzheimer's disease” (Bioorg Med Chem, 2018).

Data set [1] deals with Amyloid-beta precursor protein (Homo sapiens) (UniProt P05067). Description: Inhibition of self-induced aggregation of amyloid beta (1 to 42) (unknown origin) at 25 uM after 24 hrs by thioflavin T fluorescence-based fluorometric method relative to control. The essentials:
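Aβ1-42 pretreated in HFIP 24 h at room temperature, dried, redissolved in DMSO. Peptide (25 µM final) incubated with compound (25 µM final) in 50 mM phosphate pH 7.4 for 24 h at 37 °C. ThT (5 µM) added in 50 mM glycine-NaOH pH 8.5; fluorescence read at ex 446/em 490 nm. Inhibition = (1 − IFi/IFc)×100 after background subtraction, triplicate.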

A short description of data set [2]: Antioxidant activity assessed as trolox equivalents of AAPH radical scavenging activity at 5 uM preincubated for 15 mins followed by AAPH addition measured every min for 90 mins by ORAC-FL assay. It counts as functional. The essentials: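 ORAC-FL in 75 mM phosphate buffer pH 7.4, 200 µL final. Sample plus fluorescein (150 nM final) pre-incubated 15 min at 37 °C, then AAPH added (12 mM final). Fluorescence read every minute for 90 min, ex 485/em 535 nm, normalized to FL+AAPH blank. Trolox standard 1-8 µM final; values given as µM Trolox equivalent per µM compound. Duplicate wells, at least three independent assays.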

A further data set is filed under the species Rattus norvegicus. The data set can be described thus: Inhibition of rat serum BuChE using butyrylthiocholine iodide as substrate measured at 50 uM after 15 mins by Ellman's method relative to control. The essentials: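 Rat serum (25%) as enzyme source; modified Ellman method in […] pH 7.4 with 1 mmol/L butyrylthiocholine iodide and 0.2% DTNB; 37 °C for 15 min, absorbance at 405 nm. Percent inhibition at 50 µM test compound, each concentration in triplicate.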
(In general: In Ellman's method for cholinesterases, released thiocholine reacts with DTNB.)

The target in data set [3] is T1, Amine oxidase [flavin-containing] B (Homo sapiens, UniProt P27338).
T1 sequence (P27338 whole entry): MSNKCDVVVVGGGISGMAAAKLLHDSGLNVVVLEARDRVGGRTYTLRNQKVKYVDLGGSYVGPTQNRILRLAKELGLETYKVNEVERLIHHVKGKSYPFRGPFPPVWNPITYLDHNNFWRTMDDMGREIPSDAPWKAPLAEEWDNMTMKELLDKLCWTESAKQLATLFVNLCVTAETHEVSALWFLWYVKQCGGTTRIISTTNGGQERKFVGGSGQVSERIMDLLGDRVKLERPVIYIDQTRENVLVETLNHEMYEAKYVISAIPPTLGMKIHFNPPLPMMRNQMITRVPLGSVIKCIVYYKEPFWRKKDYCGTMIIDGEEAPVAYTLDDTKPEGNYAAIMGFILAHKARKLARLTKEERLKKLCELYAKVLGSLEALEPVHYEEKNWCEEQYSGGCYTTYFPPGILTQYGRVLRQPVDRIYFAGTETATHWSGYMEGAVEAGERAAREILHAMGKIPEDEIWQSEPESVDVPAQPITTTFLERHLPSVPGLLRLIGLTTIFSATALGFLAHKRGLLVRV
Description: Inhibition of recombinant human MAO-B using kynuramine as substrate after 30 mins by fluorescence assay.

The target of data set [4] is T2, Amine oxidase [flavin-containing] A (Homo sapiens, UniProt P21397).
T2 sequence (P21397 whole entry): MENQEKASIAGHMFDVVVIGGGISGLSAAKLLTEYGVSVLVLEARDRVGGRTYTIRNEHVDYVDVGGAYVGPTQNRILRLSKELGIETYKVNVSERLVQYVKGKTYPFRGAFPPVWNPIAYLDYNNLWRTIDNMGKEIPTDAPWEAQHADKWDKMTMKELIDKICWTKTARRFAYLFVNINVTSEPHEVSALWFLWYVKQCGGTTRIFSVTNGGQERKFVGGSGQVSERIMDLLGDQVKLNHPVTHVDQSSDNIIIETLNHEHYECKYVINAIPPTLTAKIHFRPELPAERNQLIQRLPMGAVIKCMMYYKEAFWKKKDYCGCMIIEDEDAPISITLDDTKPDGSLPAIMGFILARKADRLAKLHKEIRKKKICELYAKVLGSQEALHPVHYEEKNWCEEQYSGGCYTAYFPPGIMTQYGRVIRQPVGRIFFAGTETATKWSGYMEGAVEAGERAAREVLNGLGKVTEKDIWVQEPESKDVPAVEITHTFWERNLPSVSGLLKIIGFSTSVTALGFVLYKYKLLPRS
Description: Inhibition of recombinant human MAO-A using kynuramine as substrate after 30 mins by fluorescence assay.

The target in the next data set is Acetylcholinesterase (Electrophorus electricus, UniProt O42275). Description: Inhibition of Electrophorus electricus AChE using acetylthiocholine iodide as substrate measured after 15 mins by Ellman's method.
The species named for another data set is Homo sapiens. The data set can be described thus: Selectivity index, ratio of IC50 for recombinant human MAO-A to IC50 for recombinant human MAO-B. Summed up:
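Ratio of IC50s, each from a sigmoidal curve of initial kynuramine oxidation rate versus log inhibitor concentration. Curves used six concentrations within 0-100 µM, spanning at least three orders of magnitude. IC50s determined in triplicate.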

Data set [5] can be described thus: Effective permeability of the compound at 100 ug/ml after 18 hrs by PAMPA-BBB assay. (In PAMPA a lipid-coated filter parts donor from acceptor wells.)
Data set [6] addresses Acetylcholinesterase (Electrophorus electricus) (UniProt O42275). The data set can be described thus: Mixed type inhibition of Electrophorus electricus AChE at 0.1 to 0.5 uM using varying levels of acetylthiocholine iodide as substrate incubated for 15 mins followed by substrate addition by Lineweaver-Burk plot analysis.
The nature of data set [7]: Inhibition of rat serum BuChE using butyrylthiocholine iodide as substrate measured after 15 mins by Ellman's method.
Data set [8] deals with T1, Amine oxidase [flavin-containing] B. Description: Inhibition of recombinant human MAO-B at 10 uM using kynuramine as substrate after 30 mins by fluorescence assay relative to control. The note with it: 0.5 h. The essentials:
(§1)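 Recombinant human MAO-A or MAO-B, kynuramine substrate (45 µM for MAO-A, 30 µM for MAO-B), in 100 mM potassium phosphate pH 7.40 with 20.2 mM KCl and under 4% DMSO. Enzyme (7.5 µg/mL) starts the reaction; 30 min at 37 °C. Stopped with NaOH plus water, centrifuged, supernatant fluorescence read at ex 310/em 400 nm. Percent inhibition at 10 µM.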

For data set [9], the target named is T2, Amine oxidase [flavin-containing] A. Description: Inhibition of recombinant human MAO-A at 10 uM using kynuramine as substrate after 30 mins by fluorescence assay relative to control. The note with it: 0.5 h. Summed up: as §1

The source made the active and inactive calls. The calls are words filed in the database; no cut-off is given here.

Chain of Acetylcholinesterase (O42275 whole entry): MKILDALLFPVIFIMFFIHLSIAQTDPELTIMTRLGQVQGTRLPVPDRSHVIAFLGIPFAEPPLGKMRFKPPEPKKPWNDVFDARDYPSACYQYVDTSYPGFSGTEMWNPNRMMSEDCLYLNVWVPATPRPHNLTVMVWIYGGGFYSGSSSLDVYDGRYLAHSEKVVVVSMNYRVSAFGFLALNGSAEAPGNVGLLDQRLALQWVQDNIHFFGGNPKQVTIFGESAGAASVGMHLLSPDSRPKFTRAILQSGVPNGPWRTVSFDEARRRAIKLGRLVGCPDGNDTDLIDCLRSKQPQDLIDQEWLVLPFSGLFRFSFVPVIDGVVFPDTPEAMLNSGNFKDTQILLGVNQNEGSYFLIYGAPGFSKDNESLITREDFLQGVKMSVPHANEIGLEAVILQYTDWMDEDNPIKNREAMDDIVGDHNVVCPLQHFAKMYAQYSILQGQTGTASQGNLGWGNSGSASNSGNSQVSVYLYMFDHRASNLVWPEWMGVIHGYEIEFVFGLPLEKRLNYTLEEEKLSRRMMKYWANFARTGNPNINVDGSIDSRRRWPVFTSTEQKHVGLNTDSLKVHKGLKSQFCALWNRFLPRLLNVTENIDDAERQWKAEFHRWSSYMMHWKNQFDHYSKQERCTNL
Chain of Amyloid-beta precursor protein (Homo sapiens) (P05067 whole entry): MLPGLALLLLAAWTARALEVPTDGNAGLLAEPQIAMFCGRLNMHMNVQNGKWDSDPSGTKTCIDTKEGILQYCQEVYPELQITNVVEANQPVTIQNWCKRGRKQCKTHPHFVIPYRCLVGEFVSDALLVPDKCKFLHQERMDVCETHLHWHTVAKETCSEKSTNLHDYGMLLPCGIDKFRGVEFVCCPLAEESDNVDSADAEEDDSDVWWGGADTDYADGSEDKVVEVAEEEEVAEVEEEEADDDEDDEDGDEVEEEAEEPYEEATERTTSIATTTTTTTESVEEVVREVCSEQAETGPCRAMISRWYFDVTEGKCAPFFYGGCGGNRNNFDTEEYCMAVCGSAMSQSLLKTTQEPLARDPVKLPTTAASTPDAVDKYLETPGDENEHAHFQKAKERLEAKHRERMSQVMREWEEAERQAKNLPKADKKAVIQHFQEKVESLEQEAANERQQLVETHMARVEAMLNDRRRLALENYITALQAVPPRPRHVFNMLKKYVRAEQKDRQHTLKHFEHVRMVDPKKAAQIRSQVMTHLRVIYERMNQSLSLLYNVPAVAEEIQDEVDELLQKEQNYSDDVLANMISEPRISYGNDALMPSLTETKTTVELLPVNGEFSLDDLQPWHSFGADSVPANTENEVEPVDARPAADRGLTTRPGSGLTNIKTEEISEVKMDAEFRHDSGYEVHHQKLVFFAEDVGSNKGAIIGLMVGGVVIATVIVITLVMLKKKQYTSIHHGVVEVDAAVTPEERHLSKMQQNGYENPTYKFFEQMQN
Chain of Acetylcholinesterase (Electrophorus electricus) (O42275 24-633 limits assumed): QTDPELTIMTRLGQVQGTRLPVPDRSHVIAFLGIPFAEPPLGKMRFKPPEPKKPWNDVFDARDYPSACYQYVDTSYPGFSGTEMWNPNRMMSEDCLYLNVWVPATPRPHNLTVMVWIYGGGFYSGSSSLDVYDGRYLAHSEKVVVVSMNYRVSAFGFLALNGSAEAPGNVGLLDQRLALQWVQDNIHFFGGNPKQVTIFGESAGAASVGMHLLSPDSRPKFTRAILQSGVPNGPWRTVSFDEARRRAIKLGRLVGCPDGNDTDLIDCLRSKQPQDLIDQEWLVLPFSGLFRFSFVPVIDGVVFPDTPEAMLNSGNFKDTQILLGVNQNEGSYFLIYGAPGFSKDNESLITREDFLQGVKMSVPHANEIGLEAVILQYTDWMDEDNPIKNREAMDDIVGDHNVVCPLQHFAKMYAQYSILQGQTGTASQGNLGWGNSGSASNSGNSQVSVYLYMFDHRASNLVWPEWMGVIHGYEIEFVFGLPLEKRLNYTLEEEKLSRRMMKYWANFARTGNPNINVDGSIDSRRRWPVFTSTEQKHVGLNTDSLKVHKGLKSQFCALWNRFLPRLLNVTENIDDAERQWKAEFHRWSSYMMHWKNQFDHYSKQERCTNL

For `CCN(CCCCCCn1sc2cc(OC)c(OC)cc2c1=O)Cc1ccccc1`, the inhibition (as a rule, the drop in the measured response relative to a control, in per cent) in [1] was 35.4%; in the data set filed under Rattus norvegicus, 48.2%. In data set [2], the Activity turned out to be 0.27 equiv. For the same molecule, the IC50 (in general, the midpoint of a concentration-inhibition curve) was determined as 20.1 µM in [3], 8.2 µM in data set [4] and 0.29 µM on Acetylcholinesterase. Also, the Ratio IC50 in the data set listed under Homo sapiens was determined as 0.41. Further, in data set [5], the Papp (as a rule, the rate of passage across a membrane or cell layer, normalised by area and donor concentration) at 18 h, 100 ug/ml is 15.6 ×10⁻⁶ cm/s. In addition, the inhibition result in data set [6] was “Active”.

Turning to `COc1cc2c(cc1OC)C(=O)C(CC1CCN(Cc3ccccc3)CC1)C2` (stereo not drawn) [DONEPEZIL], the IC50 in data set [7] was 21.4 µM.

Take `CCN(CCCCCCn1sc2cc(OC)c(OC)cc2c1=O)Cc1ccccc1OC`: the inhibition was 48% in data set [1] and 46.9% in the data set listed under Rattus norvegicus. Further, the Activity in [2] came to 0.28 equiv. In addition, the 50% inhibitory concentration (IC50) in data set [4] worked out at 7.9 µM; at Acetylcholinesterase it was 0.46 µM. The molecule further yielded an apparent permeability coefficient (Papp) at 18 h, 100 ug/ml in data set [5] of 4.32 ×10⁻⁶ cm/s. For the same molecule, the inhibition at 10 µM in [8] was found to be 43.8%.

Turning to `CCN(CCCCCCN1C(=O)c2cc(OC)c(OC)cc2S1(=O)=O)Cc1ccccc1`, the results for the inhibition (in [1]; in the data set filed under Rattus norvegicus) were 6% and 35.7%, respectively. For the same molecule, the inhibition at 10 µM in data set [9] stood at 30.2%; in data set [8], 38.9%. Besides, the Activity in [2] worked out at 0.2 equiv. Moreover, the midpoint of inhibition against Acetylcholinesterase, the IC50, lay at 13.1 µM.
